The EternaBench riboswitch data

System: MS2 coat protein
Assay: apparent Kd, MS2 coat protein; higher = weaker binding; RNA-MaP array; FMN 200 µM where present
How it was run: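 Designs were transcribed by stalled E. coli RNA polymerase on Illumina sequencing-chip clusters. They were titrated with SNAP-549-labelled MS2 coat protein from 0.7 or 1.5 nM, doubling to 3 µM, in 100 mM Tris-HCl pH 7.5, 80 mM KCl, 4 mM MgCl2, BSA, DTT, yeast tRNA and Tween-20, without and then with constant ligand. The apparent Kd is the median of filtered per-cluster fits after normalisation of green signal to red-channel RNA signal and control-cluster median Fmax.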

[1] = designed as: OFF switch for flavin mononucleotide, no ligand
[2] = ligand present: flavin mononucleotide, designed as: OFF switch for flavin mononucleotide
[3] = designed as: ON switch for flavin mononucleotide, no ligand
[4] = ligand present: flavin mononucleotide, designed as: ON switch for flavin mononucleotide

| Sequence | apparent Kd [1] [nM] | apparent Kd [2] [nM] | apparent Kd [3] [nM] | apparent Kd [4] [nM] |
| --- | --- | --- | --- | --- |
| GUCGUGCGGCUUUGCUGUACGAGUACAUGAGGAUCACCCAUGUAGGAUAUGGUUCGUUUUGCGUGCUAGAAGGGCGUGCGUUGU | 25.7 | 21.3 |  |  |
| GUCUGGCUAGGAUAUACAGUGUCCACAAGUUAGUUACCCUAACAUGAGGAUCACCCAUGUAGAAGGAGUGAGAA | 72.9 | 308 |  |  |
| GUGACGAAUGUAGGAUAUGCUGACCAAUGGUCAGCAGAAGGACAUGAGGAUCACCCAUGUCAUCCUUAUAAUAAAUAACGUCAC | 13.4 | 18.1 |  |  |
| GUGACGGAUGUAGGAUAUGCUGACCAAUGGUCAGCAGAAGGACAUGAGGAUCACCCAUGUCAUCCUUAUAAUAAAUACCGUCAC |  | 18.3 |  |  |
| GUGCACACUCGAGGAUAUCGGAGUUUUCUCCUUCGAGAAGGCGAUUCGUGCCGUGUUAUUCUGGACAUGAGGAUCACCCAUGUG |  |  | 110 | 36.5 |
| GUGCCUUGGGAGAAGGUAUUAAGCAAAGCAAUAUAAGGAUAUUCAUACCGGAAACGGACAUGAGGAUCACCCAUGUGGCACAAA |  |  | 713 | 233 |
| GUGCGAGCCACAGGAUAUCUACAGAUUUAUCGUAGAGAAGGGUGACCUCGUGCACCACAUGAGGAUCACCCAUGUAACUAGGCG |  |  | 19.6 | 36.3 |
| GUGGAGUAAGGAUAUACAUGAGGAUCACCCAUGUGAGGGUAUGAGAAGGGAAUGAGAGGUAGAAGGUACGAGGG | 172 | 107 |  |  |
| GUGGAGUACGUAGGAUAUGUAGGAUAUUCCUACAUGAGGAUCACCCAUGUUUACAUGGAAGAAGGACAGAAGGACGUGCUCCAG |  |  | 1430 | 14.3 |
| GUGGCAUACCGAGGAUAUUCAUAUAAUAAAUAAACAUGAGGAUCACCCAUGUGGCGAAAGCCUUGGGAGAAGGCGGAAUGCUAC |  |  | 574 | 38.2 |
| GUGGCUAGUGCAGGAUAUUGGCGCGUGUAGUGUCGAGAAGGGCACAUGAGGAUCACCCAUGUGAUCAAUCACUGCUAAGGCCGC | 7.04 | 7.31 |  |  |
| GUGGUACAUGAGGAUCACCCAUGUCAGGAUAUCGUGUGUUUUUUUUCGGCCGCGCGUGCGAGAAGGGACGUCUU | 19.6 | 19.4 |  |  |
| GUGGUACAUGAGGAUCACCCAUGUUAGGAUAUCGCGUGAGGUAAAACUUACACACACACGAGAAGGGACGACAU | 88.6 | 56.2 |  |  |
| GUGGUCAGACAUGAGGAUCACCCAUGUGGAAUAAAUAACACACAGGAUAUCAAAUAUAAAAUAUAUGAGAAGGGUGGAUUGGUG |  |  |  | 224 |
| GUGGUCAGACAUGAGGAUCACCCAUGUGGAAUAAAUAACGAACAGGAUAUGCAAUAUAGGAUAUAGUAGAAGGGUUGAUUGGUG |  |  | 104 | 138 |
| GUGGUCAGACAUGAGGAUCACCCAUGUGGAAUAAAUAAGGUACAGGAUAUCUAAUAUAGGAUAUAAGAGAAGGGUAGGUUGGUG |  |  | 75.4 | 78.4 |
| GUGGUCAGACAUGAGGAUCACCCAUGUGGAAUAAAUAAGGUCAAGGAUAUUCAAUAUAGGAUAUAGAAGAAGGUGAGGUUGGUG |  |  | 136 | 188 |
| GUGUACAGAGGAUAUACAUGAGCAUGGAAACAUGCAACUUCACAUGAGGAUCACCCAUGUAGAAGGCUGUACAC | 25.1 | 111 |  |  |
| GUGUACAGAGGAUAUACAUGAGCUAGGAAACUAGCAAACUCACAUGAGGAUCACCCAUGUAGAAGGCUGUACAC | 264 | 54.7 |  |  |

| Sequence | apparent Kd [1] [nM] | apparent Kd [2] [nM] | apparent Kd [3] [nM] | apparent Kd [4] [nM] |
| --- | --- | --- | --- | --- |
| GUGUACAGAGGAUAUAUAUGAGCAUGGAAACAUGCAAGAUCACAUGAGGAUCACCCAUGUAGAAGGCUGUACAC | 88.4 | 541 |  |  |
| GUGUACGAAGGAUAUACAUGAGGAUCACCCAUGUGAAUAAGAUAGAAUAAGAUAAAGUGUAGAAGGUCGAGUGU | 33 | 29.4 |  |  |
| GUGUACGGAGGAUAUGUAUGGGCAGGCUGACCUGCAGCUUCACAUGAGGAUCACCCAUGUAGAAGGCUGUGCAC | 12.1 | 24.2 |  |  |
| GUGUAGUGAGGAUAUACAUGAGGAUCACCCAUGUGAAUAAGAUAGAAUAAGAUAAAGUGUAGAAGGCAUAGUGU | 40.2 | 31.5 |  |  |
| GUGUCUUGGGAGAAGGCCGAUAGCAAAGCUAUCGGAGGAUAUUCAUACCGGAAACGGACAUGAGGAUCACCCAUGUGGCACAAA |  |  | 1130 | 36.8 |
| GUGUUGUAUGUAGGAUAUGCAUACUGUUAGUAUGCAGAAGGACAUGAGGAUCACCCAUGUAUAUUAUUAUUAUAUAUCAUACAU | 21.1 | 36.8 |  |  |
| GUGUUUGAUGAGGAUAUCGUUGUGGGUAUAUAGCGAGAAGGCAUUACAUGAGGAUCACCCAUGUAGUGUGGGUU | 26.2 | 49.4 |  |  |
| GUUACACAUGAGGAUCACCCAUGUAAGGAUAUGCUGCGGUCGCGAAAACGUGACUGCAGCAGAAGGUACACAUG | 119 | 121 |  |  |
| GUUACAUGAGGAUCACCCAUGUAUGUGUGGGAGUAAGUGUCUUAGGAUAUCUAUGAUUUAAAUUAAGAGAAGGAAGAUUGUUGU |  |  | 101 | 117 |
| GUUAGACAUGAGGAUCACCCAUGUGAGGAUAUGAUGCGAUCGUGAUGAAAUGAUCGCAUCAGAAGGCACAUAUG | 153 | 423 |  |  |
| GUUAGCUCGUGAGGAUAUACAACACUGCUUCGGCAGUGUAUUAAGAUCACAUGAGGAUCACCCAUGUAGAAGGCACGAGCUGAU | 12.8 | 256 |  |  |
| GUUAGUUAAGGAUAUACUGGGAGCUGCGGCGUCUCGCCGCAACAUGAGGAUCACCCAUGUAGAAGGUGGCCAUU | 765 | 425 |  |  |
| GUUAUAUUUAGUUCAUACUAUAUGAUAGAAGGUGAAAUAUAGACAUGAGGAUCACCCAUGUAAUUCAAGGAUAUGUAGUUACUC |  |  | 29.9 | 21.5 |
| GUUCUUCCUGUAAGGAUAUCCAUGUAUCAAAGCAUGGAGAAGGUACAUGAGGAUCACCCAUGUCACCCGCGUUA | 20.2 | 45.3 |  |  |
| GUUGGCUGAGGAUAUGCUUGCAUGCUUUUGUGUUGCGGGUGACAUGAGGAUCACCCAUGUAGAAGGUGGUCGGC | 1040 | 817 |  |  |
| GUUGUGCGAGGAUAUAUGUGAGGUUUGCCUCAACAGGUAAUACAUGAGGAUCACCCAUGUAGAAGGCGCAUGAG | 102 | 589 |  |  |
| GUUUAGUGAGGAUAUGUGGCGUAGAUCGAGCGCGGUCGGCUACAGAAGGCACAUGAGGAUCACCCAUGUUUCUC | 59.5 | 372 |  |  |
| GUUUCACAUGAGGAUCACCCAUGUGAGGAUAUCGAUUUGUUAACCGUAGUUAAUAGAUCGAGAAGGCGCGUGAU | 70.6 | 68.8 |  |  |
| GUUUUCGCAUGAGGAUAUGCUCGCAUUUUAAGAGCAGAAGGUAUGUCUUUAGACAUGAGGAUCACCCAUGUAUUUAUCAUUGAA |  |  |  | 28.2 |

| Sequence | apparent Kd [1] [nM] | apparent Kd [2] [nM] | apparent Kd [3] [nM] | apparent Kd [4] [nM] |
| --- | --- | --- | --- | --- |
| UAAAAGACUAGUAUGGUAACGAUCACAUGAGGAUCACCCAUGUAGGAUAUGAGCAGAAAAUCUGCUCAGAAGGACAUGCUAGUC | 5.8 | 9.08 |  |  |
| UAAAAGCGAGGAUAUACAUGAGGAUCACCCAUGUGAAAGAAAAAUAAAAAAAAAAAAAGUAGAAGGCGCUAAAA | 62.1 | 58.4 |  |  |
| UAAAUUUUAUGAUAUUAUGACAUUAGAAGGCUAUACAUGUUGAUACAUGAGGAUCACCCAUGUAUAGAGGAUAUAGACAAUUAU | 44.1 | 100 |  |  |
| UAAAUUUUAUGAUAUUAUGACAUUAGAAGGCUGUACAUGUUGAUACAUGAGGAUCACCCAUGUAUAGAGGAUAUAGACAAUUAU | 40.5 | 92.6 |  |  |
| UAAAUUUUGUAAGGAUAUACACGAGAUUCAAGUGUAGAAGGUACUUACAUGAGGAUCACCCAUGUAUACAUGGAUACUAGAUAU |  |  | 209 | 103 |
| UAAGUCUAAUGAGGAUAUCGUUAUCAAAGAUAAUGAGAAGGCAUACAAUCAUGAGGACAUGAGGAUCACCCAUGUUGUGACCAU |  |  | 40.9 | 17.6 |
| UAAGUUUUGGUAGGAUAUACUUUAAAUUUCUCUAUCCAUACAUGAGGAUCACCCAUGUUUACAUUGUAGAAGGACCUUUAUGUU | 36.8 | 34 |  |  |
| UAAUAAAGUGUGAGGAUAUGCUGGUCGAUAGAUCAGCAGAAGGCACAUGAGGAUCACCCAUGUAAUAUAUUUUA | 57.9 | 247 |  |  |
| UAAUAAUAAUAAUAGCAGAAUUACAUGAGGAUCACCCAUGUAUAGGAUAUCGUCAGGAAUACUGACGAGAAGGAUACAUACUGC | 17.8 | 25.6 |  |  |
| UAAUAAUAGCAAGGAUAUAGUUAUUAUAAUAUACUAGAAGGUGCACAUGAGGAUCACCCAUGUUUUAUAAUUUGUAAUUUAAAU | 29 | 22.4 |  |  |
| UAAUAGUAUGUUAGGAUAUGCUGGUCCUUGGAUCAGCAGAAGGAACAUGAGGAUCACCCAUGUAGACUAUUUUA | 15.5 | 30 |  |  |
| UAAUCAUGUCCGUAUGUUUUCAGAGAGGAUAUACAUGCGGGCACCUUAACAUGAGGAUCACCCAUGUAGAAGGCUCUGAAAAUG | 97.3 | 22.5 |  |  |
| UAAUCUCAGAUAGGAUAUAUAGGAUAACUUAAGACCUAACAUGAGGAUCACCCAUGUGAUUAUUCGUAGAAGGAUCAUUGAACU |  |  | 254 | 251 |
| UAAUCUCAGAUAGGAUAUAUAGGAUGAUUUAAGACUGAACAUGAGGAUCACCCAUGUGAUUAUCUGUAGAAGGAUCAAUGACCC |  |  | 389 | 348 |
| UAAUCUGGUCAGGAUAUCGGUGCACAGUGCACAGGAGAAGGGACCACAUGAGGAUCACCCAUGUAGGCUCUCCU | 17.8 | 24.4 |  |  |
| UAAUUAAUAAGAUCAAUUAAUUAACAUGAGGAUCACCCAUGUGAGGAUAUCAGCUCGAUUAGAGCUGAGAAGGCACAAUAAUUA | 43.2 | 102 |  |  |
| UACAAUGGAGGAUAUAUGGUCAUACACAUGAGGAUCACCCAUGUCGCGAGUCGUGUAUCCAUAGAAGGCUGUAGUG | 13.7 | 15.6 |  |  |
| UACAGCGUAGAUAAUAAUGAUUACAUGAGGAUCACCCAUGUAUAGGAUAUGCAGUGGAAUACACUGCAGAAGGAUACAUCGCUG | 17 | 37 |  |  |
